# Screening data deposited in PubChem BioAssay by several laboratories.
# PHOSPHO1 block: PHOSPHO1 (human) inhibition | recombinant PHOSPHO1, absorbance phosphatase assay | inhibition, % at 13.3 µM | 1.1% of 290,000 active; in the data active = inhibition above about 60%
# Target sequence (Q8TCT1 whole entry, looked up): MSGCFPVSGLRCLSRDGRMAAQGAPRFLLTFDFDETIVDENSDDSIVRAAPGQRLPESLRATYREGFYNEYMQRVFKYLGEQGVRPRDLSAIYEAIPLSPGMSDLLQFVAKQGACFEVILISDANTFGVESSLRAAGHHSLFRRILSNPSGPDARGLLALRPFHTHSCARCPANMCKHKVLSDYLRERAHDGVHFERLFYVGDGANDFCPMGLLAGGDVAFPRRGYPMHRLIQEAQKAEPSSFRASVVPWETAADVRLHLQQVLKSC
# Yeast superoxide: caloric restriction mimetics inhibiting age-related superoxide in yeast; S. cerevisiae aged cells, superoxide DHE fluorescence; hits give low values; superoxide response (% of plate mean), % at 10 µM; 0.18% of 330,000 active;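 active = superoxide response under a set limit, about three screen SD below normal, cut at about 65% in these data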;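 note: yeast aged for seven days with compound at 30 °C before DHE staining; 100% = average MFI of all compound-treated wells on the plate with controls excluded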
# VIM-2 inh: blocks Pseudomonas aeruginosa VIM-2 metallo-beta-lactamase; purified VIM-2, nitrocefin hydrolysis, epi-absorbance fluorescence; inhibition, % at 5.6 µM; 0.89% of 290,000 active; AID 1527;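 active = inhibition above the mean of all tested compounds plus 3 SD, cutoff set per screening run, cut at about 7.5% in these data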;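 note: red hydrolysis product quenches plate fluorescence so inhibitors raise well fluorescence; 0% = enzyme with DMSO and 100% = DMSO without enzyme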
# IMP-1 inh: blocks Pseudomonas aeruginosa IMP-1 metallo-beta-lactamase; purified IMP-1, nitrocefin hydrolysis, epi-absorbance fluorescence; inhibition, % at 5.6 µM; 0.45% of 290,000 active;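 active = inhibition above the mean plus 3 SD of all compounds in the same screening run, cut at about 4.5% in these data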;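 note: 0% = IMP-1 with DMSO and 100% = DMSO wells lacking enzyme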
#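 assay system = purified recombinant IMP-1 metallo-beta-lactamase enzyme | schedule = 15 min preincubation plus 25 min reaction at 25 °C | signal = Epi-absorbance fluorescence, 480 nm excitation, 530 nm emission | read-out basis = percent inhibition from optical density relative to buffer-blank wells | controls = IMP-1 with DMSO as 0%, enzyme-free DMSO as 100%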
# PvdQ inh: P. aeruginosa PvdQ acylase inhibition; purified PvdQ acylase, fluorescence plate reader; inhibition, % at 10 µM; 0.063% of 340,000 active; AID 488965; in the data active = inhibition above about 30%, passing the limit was not always enough;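 note: 0% = vehicle neutral wells and 100% = reference inhibitor wells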
# Starred values were filed as active, the others as inactive; nt = no result given. Only some compounds are listed: those with a hit (about 2.2% of all), similar ones and a draw of the others.
SMILES,PHOSPHO1 block,Yeast superoxide,VIM-2 inh,IMP-1 inh,PvdQ inh
Cc1nn(CCOc2ccccc2)c(=O)n1-c1ccc(Cl)cc1,-19,103,-3,-2,-15
CCn1c2ccc(F)cc2c2nnc(SCCN3CCCCC3)nc21,32,105,10*,-3,-17
CCC1CN(C(=O)N2CCC(C(=O)NCCc3ccc(OC)cc3OC)CC2)c2ccccc2O1 (configuration not stated),49,100,-3,-1,6
Cn1c(C(=O)NCCN2CCOCC2)cc2c(=O)n(C)c3ccccc3c21,-9,88,13*,-3,4
COc1ccccc1C1=NOC(CN2C(=O)c3ccccc3S2(=O)=O)C1 (configuration not stated),37,101,7.7*,-4,2
O=c1cc(-c2ccccc2)c2c(O)cc(O)cc2o1,3,108,0,-2,5
COC(C(=O)Nc1cccc([N+](=O)[O-])c1)c1ccccc1 (configuration not stated),21,94,-2,-1,-13
CCCCNC(=O)c1cn(CC)c2cc(N3CCN(C)CC3)c(F)cc2c1=O,47,109,3,-2,nt
COc1ccc(COc2cc(-c3cccc(OC)c3)nc3ccc(NC(=O)c4ccc(OC)cc4)cc23)cc1,67*,101,-2,-2,-5
O=C(c1cnc2n(c1=O)CCS2)N1CCN(c2ccccc2Cl)CC1,-20,nt,-2,-2,nt
CC(C)C(=O)NC(=S)Nc1ccccc1C(=O)Nc1ccccc1,-19,101,-3,19*,-5
CN(C(=O)CSc1cc(C(=O)c2nccn2C)c2ccccc2n1)c1ccccc1,43,109,-4,-2,7
COc1ccccc1Nc1nc(-c2sc(NC(=O)CC(C)C)nc2C)cs1,77*,96,-2,-1,14
COc1ccc(CC(=S)N2CCOCC2)cc1OC,24,77,-4,0,-8
N#CCSc1nc2ccc(N3CCCCC3)cc2c(=O)n1Cc1ccccc1,67*,99,-4,-1,3
O=S(=O)(O)c1cc(O)c2c(O)c(N=Nc3cc(Cl)ccc3O)c(S(=O)(=O)O)cc2c1,37,176,-8,5.7*,-1
O=C(c1nnsc1S(=O)c1ccc(Cl)cc1)N1CCOCC1 (configuration not stated),28,nt,4,-1,-15
CNc1ccc(Br)cc(C(=O)/C=C/c2cccc(Cl)c2Cl)c1=O,4,nt,-2,5.9*,-12
Cc1ccc(-n2c(CNc3ccc(F)cc3)nnc2SCC(=O)O)cc1,12,96,-1,1,-9
O=C(c1ccc(Cl)c([N+](=O)[O-])c1)N1CCN(C(=O)c2ccco2)CC1,-13,114,-2,-2,3
Cc1ccc(-c2nnn(CC(=O)NC3CCCc4ccccc43)n2)cc1 (configuration not stated),62*,109,-1,-1,1
CCOC(=O)/C(=C/C=C1\Sc2cc(C)c(C)cc2N1CC)C(C)=O,20,nt,3,4.8*,-5
CCc1ccc2c(c1)C(C)=CC(C)(C)N2,-31,96,-2,-2,-11
O=C(c1cc2cc(Cl)ccc2[nH]1)N1CCN(Cc2ccc3c(c2)OCO3)CC1,13,108,0,-2,-17
CCc1cccc(NS(=O)(=O)c2ccc3c(c2)oc(=O)n3C)c1,68*,154,2,-1,-7
SMILES,PHOSPHO1 block,Yeast superoxide,VIM-2 inh,IMP-1 inh,PvdQ inh
O=C(Oc1csc(=S)n1C(=O)c1ccccc1)c1ccccc1,83*,103,0,-4,0
Cc1ccc(-n2cnc3c(=O)[nH]cnc32)cc1[N+](=O)[O-],nt,nt,nt,nt,-8
O=C1C(=O)N(Cc2ccncc2)C(c2ccccc2F)/C1=C(\O)c1ccc2c(c1)OCCO2 (configuration not stated),-4,101,11*,-4,-6
Nc1nc(Nc2cccc(F)c2)nc(N2CCOCC2)c1[N+](=O)[O-],14,88,1,-3,7
O=C1NC(=S)N/C1=C/c1cccc([N+](=O)[O-])c1O,29,130,0,-3,3
COc1cccc(-c2nc(N3CCN(C)CC3)c3ccccc3n2)c1O,11,95,10*,-2,3
O=C(NNC(=S)NC(=O)C12CC3CC(CC(C3)C1)C2)c1ccncc1,66*,172,-3,-1,-4
Cc1ccc(C)[n+](CC(=O)c2ccc(-c3ccccc3)cc2)c1,32,99,-2,-2,15
CCOC(=O)C1=C(CSc2nc3c(cc2C#N)CN(C)CC3)OC(N)=C(C#N)C1c1ccc(Cl)cc1 (configuration not stated),67*,105,2,1,-16
Cc1cc(NC(=O)CCSc2ccc(Cl)cc2)no1,62*,79,-3,-3,-11
COc1cccc(/C=C2/Sc3ccc(C(=O)NCCN4CCCC4)cc3NC2=O)c1,27,107,11*,-3,5
Cc1ccc2cc3c(N)c(C(=O)N4CCOCC4)sc3nc2c1,61*,101,-1,-4,-14
c1csc(-c2nn3c(Cn4nnc5ccccc54)nnc3s2)c1,-3,115,0,0,-12
CC1(C)CC(=O)C(C(C2=C(O)CC(C)(C)CC2=O)c2ccc(Br)s2)C(=O)C1 (configuration not stated),1,113,-3,-1,-9
CN1c2ccsc2C(O)=C(C(=S)Nc2ccccc2)S1(=O)=O,94*,98,-5,-3,-5
CCC(O)CNC(=O)CCc1nnc(C2(c3ccc(Cl)cc3)CCC2)o1 (configuration not stated),60*,95,-6,-3,12
CCNCc1ccccc1OCc1ccccc1,69*,99,-3,-2,-14
COc1ccc(Cl)cc1-c1n[nH]c(=S)n1C1CCCCC1,97*,87,-3,-4,-2
CN1/C(=C\C=O)C(C)(C)c2ccccc21,6,98,-6,-4,3
CN(C(=O)c1cccc(NC(=O)Cc2ccc(NC(=O)C3CCCN(C(=O)C4CCC4)C3)cc2)c1)C1CCCCC1 (configuration not stated),nt,nt,nt,nt,-27
Cc1nn2c(-c3ccc(F)cc3)ccnc2c1Br,20,77,6,-2,4
O=C(N1CCOCC1)N1CCN(C(=O)N2CCOCC2)CC1,nt,nt,0,-3,nt
COc1cc(Br)c(CNc2cc(C)ccc2C)cc1OC,nt,108,-2,4.7*,-10
O=C(CCc1ccccc1)NNC(=O)c1ccc(Cl)cc1,-32,92,0,-2,-12
CCN(c1ccc(NC(=O)COC(=O)C(C)N=C2NS(=O)(=O)c3ccccc32)cc1)C(C)C (configuration not stated),nt,nt,nt,nt,-3
